Assays:
Type in all cases: ADME, organism-based
Conditions in all cases: in vivo
[1] = Drug concentration in ovariectomized nu/nu mouse plasma assessed 3-(4-morpholinopyrido [3',2':4,5] furo [3,2-d] pyrimidin-2-yl)phenol at 10 mg/kg, po measured after 8 hrs by UHPLC-MS analysis
In short: (§1)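 Female ovariectomized Nu/Nu mice, 4–6 weeks old, n = 5 per group. Single 10 mg/kg oral gavage in 5% DMSO/40% PEG 400/55% saline. Orbital-sinus blood was taken at 0.5, 1, 3, 8 and 24 h, one sampling per group, into EDTA. Plasma was spun at 4 °C and stored at −80 °C. The prodrug's boronic acid metabolite and phenol were quantified by C18 UHPLC–TSQ MS/MS with an acetonitrile/water 0.05% formic acid gradient.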

[2] = Drug concentration in ovariectomized nu/nu mouse plasma assessed 3-(4-morpholinopyrido [3',2':4,5] furo [3,2-d] pyrimidin-2-yl)phenol at 10 mg/kg, po measured after 24 hrs by UHPLC-MS analysis; in short: as §1
[3] = Cmax in ovariectomized nu/nu mouse assessed 3-(4-morpholinopyrido [3',2':4,5] furo [3,2-d] pyrimidin-2-yl)phenol at 10 mg/kg, po measured upto 24 hrs by UHPLC-MS analysis; set-up: dose 10 mg/kg, route oral; in short: as §1
[4] = Tmax in ovariectomized nu/nu mouse assessed 3-(4-morpholinopyrido [3',2':4,5] furo [3,2-d] pyrimidin-2-yl)phenol at 10 mg/kg, po measured upto 24 hrs by UHPLC-MS analysis; in short: as §1
[5] = Half life in ovariectomized nu/nu mouse assessed 3-(4-morpholinopyrido [3',2':4,5] furo [3,2-d] pyrimidin-2-yl)phenol at 10 mg/kg, po measured upto 24 hrs by UHPLC-MS analysis; in short: as §1
[6] = AUC (0 to 24 hrs) in ovariectomized nu/nu mouse assessed 3-(4-morpholinopyrido [3',2':4,5] furo [3,2-d] pyrimidin-2-yl)phenol at 10 mg/kg, po measured upto 24 hrs by UHPLC-MS analysis; set-up: dose 10 mg/kg, time < 24 hr, route oral; in short: as §1
[7] = Drug concentration in ovariectomized nu/nu mouse plasma assessed (3-(4-morpholinopyrido [3',2':4,5] furo [3,2-d] pyrimidin-2-yl)phenyl)boronic acid at 10 mg/kg, ip measured after 0.5 hrs by UHPLC-MS analysis
[8] = Drug concentration in ovariectomized nu/nu mouse plasma assessed (3-(4-morpholinopyrido [3',2':4,5] furo [3,2-d] pyrimidin-2-yl)phenyl)boronic acid at 10 mg/kg, ip measured after 1 hr by UHPLC-MS analysis
[9] = Drug concentration in ovariectomized nu/nu mouse plasma assessed (3-(4-morpholinopyrido [3',2':4,5] furo [3,2-d] pyrimidin-2-yl)phenyl)boronic acid at 10 mg/kg, ip measured after 3 hrs by UHPLC-MS analysis
[10] = Drug concentration in ovariectomized nu/nu mouse plasma assessed (3-(4-morpholinopyrido [3',2':4,5] furo [3,2-d] pyrimidin-2-yl)phenyl)boronic acid at 10 mg/kg, ip measured after 8 hrs by UHPLC-MS analysis
[11] = Drug concentration in ovariectomized nu/nu mouse plasma assessed (3-(4-morpholinopyrido [3',2':4,5] furo [3,2-d] pyrimidin-2-yl)phenyl)boronic acid at 10 mg/kg, ip measured after 24 hrs by UHPLC-MS analysis
[12] = Cmax in ovariectomized nu/nu mouse assessed (3-(4-morpholinopyrido [3',2':4,5] furo [3,2-d] pyrimidin-2-yl)phenyl)boronic acid at 10 mg/kg, ip measured upto 24 hrs by UHPLC-MS analysis; set-up: dose 10 mg/kg, route intraperitoneal
[13] = Tmax in ovariectomized nu/nu mouse assessed (3-(4-morpholinopyrido [3',2':4,5] furo [3,2-d] pyrimidin-2-yl)phenyl)boronic acid at 10 mg/kg, ip measured upto 24 hrs by UHPLC-MS analysis
[14] = AUC in ovariectomized nu/nu mouse assessed (3-(4-morpholinopyrido [3',2':4,5] furo [3,2-d] pyrimidin-2-yl)phenyl)boronic acid at 10 mg/kg, ip measured upto 24 hrs by UHPLC-MS analysis; set-up: time < 24 hr, dose 10 mg/kg, route intraperitoneal
[15] = Drug concentration in ovariectomized nu/nu mouse plasma assessed (3-(4-morpholinopyrido [3',2':4,5] furo [3,2-d] pyrimidin-2-yl)phenyl)boronic acid at 10 mg/kg, po measured after 0.5 hrs by UHPLC-MS analysis; in short: as §1
[16] = Drug concentration in ovariectomized nu/nu mouse plasma assessed (3-(4-morpholinopyrido [3',2':4,5] furo [3,2-d] pyrimidin-2-yl)phenyl)boronic acid at 10 mg/kg, po measured after 1 hr by UHPLC-MS analysis; in short: as §1
[17] = Drug concentration in ovariectomized nu/nu mouse plasma assessed (3-(4-morpholinopyrido [3',2':4,5] furo [3,2-d] pyrimidin-2-yl)phenyl)boronic acid at 10 mg/kg, po measured after 3 hrs by UHPLC-MS analysis; in short: as §1
[18] = Drug concentration in ovariectomized nu/nu mouse plasma assessed (3-(4-morpholinopyrido [3',2':4,5] furo [3,2-d] pyrimidin-2-yl)phenyl)boronic acid at 10 mg/kg, po measured after 8 hrs by UHPLC-MS analysis; in short: as §1
[19] = Drug concentration in ovariectomized nu/nu mouse plasma assessed (3-(4-morpholinopyrido [3',2':4,5] furo [3,2-d] pyrimidin-2-yl)phenyl)boronic acid at 10 mg/kg, po measured after 24 hrs by UHPLC-MS analysis; in short: as §1
[20] = Cmax in ovariectomized nu/nu mouse assessed (3-(4-morpholinopyrido [3',2':4,5] furo [3,2-d] pyrimidin-2-yl)phenyl)boronic acid at 10 mg/kg, po measured upto 24 hrs by UHPLC-MS analysis; set-up: dose 10 mg/kg, route oral; in short: as §1
[21] = Tmax in ovariectomized nu/nu mouse assessed (3-(4-morpholinopyrido [3',2':4,5] furo [3,2-d] pyrimidin-2-yl)phenyl)boronic acid at 10 mg/kg, po measured upto 24 hrs by UHPLC-MS analysis; in short: as §1
[22] = Half life in ovariectomized nu/nu mouse assessed (3-(4-morpholinopyrido [3',2':4,5] furo [3,2-d] pyrimidin-2-yl)phenyl)boronic acid at 10 mg/kg, po measured upto 24 hrs by UHPLC-MS analysis; in short: as §1
[23] = AUC (0 to 24 hrs) in ovariectomized nu/nu mouse assessed (3-(4-morpholinopyrido [3',2':4,5] furo [3,2-d] pyrimidin-2-yl)phenyl)boronic acid at 10 mg/kg, po measured upto 24 hrs by UHPLC-MS analysis; set-up: time < 24 hr, dose 10 mg/kg, route oral; in short: as §1

Cp [1]: 4.1 ng/mL
Cp [2]: 0.7 ng/mL
Cmax [3]: 8.2 ng/mL
Tmax [4]: 1 h
t1/2 [5]: 6.5 h
AUC [6]: 88.2 ng·h/mL
Cp [7]: 30.6 ng/mL
Cp [8]: 44.5 ng/mL
Cp [9]: 28 ng/mL
Cp [10]: 17.2 ng/mL
Cp [11]: 6.5 ng/mL
Cmax [12]: 44.5 ng/mL
Tmax [13]: 1 h
AUC [14]: 400.9 ng·h/mL
Cp [15]: 402.8 ng/mL
Cp [16]: 709.2 ng/mL
Cp [17]: 516.2 ng/mL
Cp [18]: 354.2 ng/mL
Cp [19]: 106.4 ng/mL
Cmax [20]: 709.2 ng/mL
Tmax [21]: 1 h
t1/2 [22]: 9.2 h
AUC [23]: 8879.9 ng·h/mL
SMILES: CC1(C)OB(c2cccc(-c3nc(N4CCOCC4)c4oc5ncccc5c4n3)c2)OC1(C)C

— ChEMBL document CHEMBL4622914, “Development of a bioavailable boron-containing PI-103 Bioisostere, PI-103BE” (Bioorg Med Chem Lett, 2020)
